One experiment deals with Vero. Description: Cytotoxicity against african green monkey Vero cells after 72 hrs by MTT assay. The experiment is classed as cell-based. The note with it: Chlorocebus sabaeus. In short, it runs like this: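 Vero cells were exposed to compounds for 72 h. Viability was measured by cellular conversion of MTT into formazan (non-radioactive proliferation assay), and the cytotoxic concentration was reported as IC50.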
A general note: Tetrazolium assays rely on reduction of a dye to a coloured formazan, in cell work by metabolically active cells.

For experiment [1], the system named is Mycobacterium tuberculosis. Description: Antitubercular activity against Mycobacterium tuberculosis H37Rv after 7 days by resazurin microtitre assay. Format: functional. Conditions: 168 h.
The test system of experiment [2] is Bacillus spizizenii. Description: Antibacterial activity against Bacillus subtilis ATCC 6633 by two fold broth dilution method. Format: functional.
Experiment [3] deals with Candida albicans. Description: Antifungal activity against Candida albicans after 48 hrs by two fold agar dilution method. Format: functional. In short, it runs like this: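 Two-fold serial dilutions in DMSO were tested against C. albicans by agar dilution. Cultures were incubated for 48 h at 35 °C and growth was monitored. MIC was taken as the lowest concentration (highest dilution) that arrested fungal growth.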

The subject of experiment [4] is Escherichia coli. Description: Antibacterial activity against Escherichia coli ATCC 25922 by two fold broth dilution method. The experiment is classed as functional. A general note: Dilution methods test growth across graded concentrations, often in twofold steps.
The subject of experiment [5] is Staphylococcus aureus. The experiment can be described thus: Antibacterial activity against methicillin-resistant Staphylococcus aureus ATCC 43866 by broth dilution method. Format: functional.
The subject of another experiment is Klebsiella pneumoniae. Description: Antibacterial activity against Klebsiella pneumoniae by two fold broth dilution method. The experiment is classed as functional.
Experiment [6] deals with Staphylococcus aureus. Description: Antibacterial activity against methicillin-susceptible Staphylococcus aureus ATCC 35556 by broth dilution method. The experiment is classed as functional.
The test system of experiment [7] is Staphylococcus aureus. Description: Antibacterial activity against Staphylococcus aureus ATCC 25923 by two fold broth dilution method. Format: functional.
Experiment [8] concerns Escherichia coli. The experiment can be described thus: Ratio of ciprofloxacin MIC to compound MIC against Escherichia coli ATCC 25922. Format: functional.
For experiment [9], the system named is Bacillus spizizenii. Description: Ratio of ciprofloxacin MIC to compound MIC against Bacillus subtilis ATCC 6633. Format: functional.
The subject of experiment [10] is Staphylococcus aureus. Description: Ratio of ciprofloxacin MIC to compound MIC against methicillin-susceptible Staphylococcus aureus ATCC 35556. The experiment is classed as functional.
Experiment [11] deals with Staphylococcus aureus. The experiment can be described thus: Ratio of ciprofloxacin MIC to compound MIC against Staphylococcus aureus ATCC 25923. Format: functional.
The test system of experiment [12] is Staphylococcus aureus. The experiment can be described thus: Ratio of ciprofloxacin MIC to compound MIC against methicillin-resistant Staphylococcus aureus ATCC 43866. The experiment is classed as functional.
The subject of experiment [13] is Candida albicans. The experiment can be described thus: Ratio of ampotericin-B MIC to compound MIC against Candida albicans. Format: functional.

Converted amounts (≈) assume the structure as drawn.

Compound `O=[N+]([O-])c1c[nH]c(-c2nnc(-c3cc(-c4ccccc4)nc4ccc(Cl)cc34)o2)c1` had a 50% inhibitory concentration (IC50) in the experiment on Vero of 281 µM. Moreover, the MIC in experiment [1] was determined as 97.2 µg/mL (≈ 233 µM); against Bacillus spizizenii [2], 3.12 µg/mL (≈ 7.48 µM); against Candida albicans [3], 1.56 µg/mL (≈ 3.73 µM); with Escherichia coli [4], 0.78 µg/mL (≈ 1.87 µM); in the experiment on Staphylococcus aureus [5], 3.12 µg/mL (≈ 7.48 µM); against Klebsiella pneumoniae it was 25 µg/mL (≈ 59.8 µM). The minimum inhibitory concentration (MIC) with Staphylococcus aureus [6] and against Staphylococcus aureus [7] was 1.56 µg/mL (≈ 3.73 µM) in each case. Further, the Ratio in the experiment on Escherichia coli [8] is reported as 2.
Turning to `Cn1cc([N+](=O)[O-])cc1-c1nnc(-c2ccc(Cl)cc2Cl)o1`, 387 µM corresponded to half-maximal inhibition in the experiment on Vero (IC50). Also, the MIC stood at 18.4 µg/mL (≈ 54.3 µM) in experiment [1]; 0.78 µg/mL (≈ 2.3 µM) in the experiment on Bacillus spizizenii [2]; 1.56 µg/mL (≈ 4.6 µM) in the experiment with Candida albicans [3]; 1.56 µg/mL (≈ 4.6 µM) against Escherichia coli [4]; 0.78 µg/mL (≈ 2.3 µM) in the experiment with Staphylococcus aureus [5]; 12.5 µg/mL (≈ 36.9 µM) against Klebsiella pneumoniae. The MIC in the experiment on Staphylococcus aureus [6] and against Staphylococcus aureus [7] was 0.39 µg/mL (≈ 1.15 µM) throughout. The Ratio in the experiment with Bacillus spizizenii [9] was 2; in the experiment with Staphylococcus aureus [10], 2; with Staphylococcus aureus [11], 3; in the experiment on Staphylococcus aureus [12], 2; in the experiment with Candida albicans [13], 2.
With `Cn1cc([N+](=O)[O-])cc1-c1nnc(-c2cc3ccccc3[nH]2)o1`, the IC50 in the experiment on Vero worked out at 109 µM. Also, the MIC amounted to 1.56 µg/mL (≈ 5.04 µM) against Bacillus spizizenii [2]; 1.56 µg/mL (≈ 5.04 µM) in the experiment with Candida albicans [3]; 6.25 µg/mL (≈ 20.2 µM) in the experiment on Escherichia coli [4]; 1.56 µg/mL (≈ 5.04 µM) against Staphylococcus aureus [5]; 12.5 µg/mL (≈ 40.4 µM) in the experiment with Klebsiella pneumoniae; 0.39 µg/mL (≈ 1.26 µM) against Staphylococcus aureus [6]. Besides, the minimal inhibitory concentration (MIC) with Staphylococcus aureus [7] turned out to be 0.78 µg/mL (≈ 2.52 µM). For the same compound, the Ratio in the experiment on Staphylococcus aureus [10], with Staphylococcus aureus [11] and in the experiment with Candida albicans [13] was 2 each time.
In the experiment with Vero, `Cn1cc([N+](=O)[O-])cc1-c1nnc(-c2ccns2)o1` registered an IC50 of 320 µM. Moreover, the minimal inhibitory concentration (MIC) against Bacillus spizizenii [2] worked out at 1.56 µg/mL (≈ 5.63 µM); against Candida albicans [3] it was 1.56 µg/mL (≈ 5.63 µM); in the experiment with Escherichia coli [4] it was 6.25 µg/mL (≈ 22.5 µM); against Staphylococcus aureus [5], 1.56 µg/mL (≈ 5.63 µM); with Klebsiella pneumoniae, 12.5 µg/mL (≈ 45.1 µM); against Staphylococcus aureus [6], 0.39 µg/mL (≈ 1.41 µM). In addition, in the experiment on Staphylococcus aureus [7], the MIC stood at 0.78 µg/mL (≈ 2.81 µM). Further, the Ratio in the experiment on Staphylococcus aureus [10], with Staphylococcus aureus [11] and in the experiment with Candida albicans [13] was 2 each time.
As for `Cn1cc([N+](=O)[O-])cc1-c1nnc(-c2cc(-c3ccccc3)nc3ccc(Cl)cc23)o1`, the concentration for half-maximal inhibition (IC50) in the experiment on Vero was 328 µM. Further, the minimal inhibitory concentration (MIC) in the experiment with Bacillus spizizenii [2] is 1.56 µg/mL (≈ 3.61 µM); against Candida albicans [3] it was 0.78 µg/mL (≈ 1.81 µM); in the experiment with Escherichia coli [4], 0.39 µg/mL (≈ 0.903 µM); against Staphylococcus aureus [5] it was 1.56 µg/mL (≈ 3.61 µM); in the experiment on Klebsiella pneumoniae, 12.5 µg/mL (≈ 28.9 µM); in the experiment on Staphylococcus aureus [6], 0.39 µg/mL (≈ 0.903 µM). Besides, in the experiment on Staphylococcus aureus [7], 0.39 µg/mL (≈ 0.903 µM) was the least that counted as inhibitory (MIC). Besides, the Ratio with Staphylococcus aureus [11], with Escherichia coli [8] and in the experiment with Candida albicans [13] was 3 in each case.
In turn, `COc1cccc(OC)c1-c1nnc(-c2cc([N+](=O)[O-])cn2C)o1` registered an IC50 with Vero of 177 µM. Besides, the MIC in experiment [1] worked out at 32 µg/mL (≈ 96.9 µM); with Bacillus spizizenii [2], 1.56 µg/mL (≈ 4.72 µM); in the experiment with Candida albicans [3], 1.56 µg/mL (≈ 4.72 µM); with Escherichia coli [4] it was 6.25 µg/mL (≈ 18.9 µM); with Staphylococcus aureus [5], 1.56 µg/mL (≈ 4.72 µM); against Klebsiella pneumoniae it was 12.5 µg/mL (≈ 37.8 µM). For the same compound, the MIC against Staphylococcus aureus [6] worked out at 0.39 µg/mL (≈ 1.18 µM); in the experiment on Staphylococcus aureus [7], 0.78 µg/mL (≈ 2.36 µM). Further, the Ratio in the experiment on Staphylococcus aureus [10], with Staphylococcus aureus [11] and in the experiment on Candida albicans [13] was 2 in each case.
On to `Cn1cc([N+](=O)[O-])cc1-c1nnc(-c2ccccc2Br)o1`, for which the IC50 with Vero amounted to 303 µM. For the same compound, the minimum inhibitory concentration (MIC) in experiment [1] came to 12.8 µg/mL (≈ 36.7 µM); against Bacillus spizizenii [2], 0.78 µg/mL (≈ 2.23 µM); in the experiment on Candida albicans [3] it was 1.56 µg/mL (≈ 4.47 µM); against Escherichia coli [4] it was 1.56 µg/mL (≈ 4.47 µM); with Staphylococcus aureus [5], 1.56 µg/mL (≈ 4.47 µM); in the experiment with Klebsiella pneumoniae, 12.5 µg/mL (≈ 35.8 µM). The MIC in the experiment with Staphylococcus aureus [6] came out at 0.39 µg/mL (≈ 1.12 µM); in the experiment on Staphylococcus aureus [7], 0.78 µg/mL (≈ 2.23 µM). For the same compound, the Ratio with Bacillus spizizenii [9], in the experiment on Staphylococcus aureus [10], with Staphylococcus aureus [11] and in the experiment on Candida albicans [13] was 2 throughout.
`Cn1cc([N+](=O)[O-])cc1-c1nnc(-c2cccc([N+](=O)[O-])c2O)o1`: in the experiment on Vero, inhibition was half-maximal at 269 µM (IC50). Besides, the minimum inhibitory concentration (MIC) in the experiment on Bacillus spizizenii [2] turned out to be 1.56 µg/mL (≈ 4.71 µM); with Candida albicans [3], 1.56 µg/mL (≈ 4.71 µM); with Escherichia coli [4], 3.12 µg/mL (≈ 9.43 µM); with Staphylococcus aureus [5], 1.56 µg/mL (≈ 4.71 µM); in the experiment on Klebsiella pneumoniae, 12.5 µg/mL (≈ 37.7 µM); in the experiment with Staphylococcus aureus [6], 0.39 µg/mL (≈ 1.18 µM). In the experiment on Staphylococcus aureus [7], this compound registered an MIC of 0.78 µg/mL (≈ 2.35 µM). Moreover, the Ratio in the experiment on Staphylococcus aureus [10], with Staphylococcus aureus [11] and in the experiment with Candida albicans [13] was 2 throughout.
As to `Cn1cc([N+](=O)[O-])cc1-c1nnc(Cc2ccccc2F)o1`, in the experiment with Vero, 245 µM corresponded to half-maximal inhibition (IC50). The MIC in [1] was 8.6 µg/mL (≈ 28.5 µM); in the experiment with Bacillus spizizenii [2] it was 0.78 µg/mL (≈ 2.58 µM); in the experiment with Candida albicans [3] it was 1.56 µg/mL (≈ 5.16 µM); in the experiment with Escherichia coli [4] it was 1.56 µg/mL (≈ 5.16 µM); in the experiment on Staphylococcus aureus [5] it was 1.56 µg/mL (≈ 5.16 µM); against Klebsiella pneumoniae, 12.5 µg/mL (≈ 41.4 µM). The MIC stood at 1.56 µg/mL (≈ 5.16 µM) in the experiment on Staphylococcus aureus [6] and 0.78 µg/mL (≈ 2.58 µM) in the experiment on Staphylococcus aureus [7]. Moreover, the Ratio with Bacillus spizizenii [9], in the experiment on Staphylococcus aureus [11] and with Candida albicans [13] was 2 throughout.

Broadly, the IC50 is the concentration needed to halve the response being measured. Usually MIC stands for the smallest concentration in the dilution series that meets the test's criterion for growth inhibition.

For the origin of these results see ChEMBL document CHEMBL3085642, “Synthesis and evaluation of novel 4-nitropyrrole-based 1,3,4-oxadiazole derivatives as antimicrobial and anti-tubercular agents” (Eur J Med Chem, 2013).
